Here are results for one compound from ChEMBL document CHEMBL1153804, “Optimization of a series of quinazolinone-derived antagonists of CXCR3” (Bioorg Med Chem Lett, 2009).

One data set deals with Cytochrome P450 3A4 (Homo sapiens, UniProt P08684). The experiment in a line: Inhibition of CYP3A4. The data set is classed as ADME.
Data set [1] concerns Blood. Put plainly: Drug level in bleomycin-induced mouse blood at 0.1 mg/mL, sc. The format is ADME, tissue-based.
Data set [2] deals with T1, C-X-C chemokine receptor type 3 (Homo sapiens, UniProt P49682).
T1 sequence (P49682 whole entry): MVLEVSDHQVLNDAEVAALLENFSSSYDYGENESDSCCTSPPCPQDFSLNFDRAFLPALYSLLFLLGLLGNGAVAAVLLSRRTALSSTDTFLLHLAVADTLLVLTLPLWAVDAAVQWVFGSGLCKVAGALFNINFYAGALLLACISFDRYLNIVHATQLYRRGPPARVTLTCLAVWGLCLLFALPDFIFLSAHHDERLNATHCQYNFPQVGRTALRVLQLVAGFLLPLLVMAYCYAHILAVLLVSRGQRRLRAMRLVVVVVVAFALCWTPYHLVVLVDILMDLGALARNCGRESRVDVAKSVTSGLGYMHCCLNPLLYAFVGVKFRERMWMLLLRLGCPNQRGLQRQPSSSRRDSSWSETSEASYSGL
The experiment in a line: Displacement of [125I]-1P10 from human CXCR3 expressed in PBMC after 2 hrs in RPMI buffer by scintillation counting. Background: Displacement assays read how much labelled ligand stays bound in the presence of the test substance.

The next data set addresses T2, Cytochrome P450 1A2 (Homo sapiens, UniProt P05177).
T2 sequence (P05177 whole entry): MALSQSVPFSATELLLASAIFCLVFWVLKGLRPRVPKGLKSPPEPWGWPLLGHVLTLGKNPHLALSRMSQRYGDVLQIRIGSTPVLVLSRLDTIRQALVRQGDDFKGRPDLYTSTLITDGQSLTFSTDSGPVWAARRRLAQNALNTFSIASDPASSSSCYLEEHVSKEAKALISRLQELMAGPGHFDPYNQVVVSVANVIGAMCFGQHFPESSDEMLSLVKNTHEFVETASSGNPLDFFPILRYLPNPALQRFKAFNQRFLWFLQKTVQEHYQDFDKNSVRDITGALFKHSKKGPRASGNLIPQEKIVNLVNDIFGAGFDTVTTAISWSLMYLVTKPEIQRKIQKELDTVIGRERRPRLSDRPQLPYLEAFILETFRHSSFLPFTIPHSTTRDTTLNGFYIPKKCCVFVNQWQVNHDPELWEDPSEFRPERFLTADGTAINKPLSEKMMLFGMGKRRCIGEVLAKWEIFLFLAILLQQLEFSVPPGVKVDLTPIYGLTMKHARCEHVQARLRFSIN
Put plainly: Inhibition of CYP1A2. The data set is classed as ADME.

Data set [3] in a line: Volume of distribution at steady state in rat at 0.5 mg/kg, iv. Details: dose 0.5 mg/kg, route intravenous; call rule not given here. The format is ADME, organism-based. As to conditions: in vivo, read-out: Vdss.
Data set [4] in a line: Mean residence time in cynomolgus monkey at 1 mg/kg, iv. The format is ADME, organism-based, Macaca fascicularis. Details: dose 1 mg/kg, route intravenous. As to conditions: in vivo.
A short description of data set [5]: Oral bioavailability in rat at 2 mg/kg. The data set is classed as ADME, organism-based. As to conditions: in vivo.
For the next data set, the target named is Cytochrome P450 2C9 (Homo sapiens, UniProt P11712). Put plainly: Inhibition of CYP2C9. The format is ADME.
Data set [6] addresses T1, C-X-C chemokine receptor type 3. The experiment in a line: Displacement of [125I]-ITAC from human CXCR3 expressed in human PBMC after 2 hrs in RPMI buffer by scintillation counting.
In data set [7] the target is T3, C-X-C chemokine receptor type 3 (Rattus norvegicus, UniProt Q9JII9).
T3 sequence (Q9JII9 whole entry): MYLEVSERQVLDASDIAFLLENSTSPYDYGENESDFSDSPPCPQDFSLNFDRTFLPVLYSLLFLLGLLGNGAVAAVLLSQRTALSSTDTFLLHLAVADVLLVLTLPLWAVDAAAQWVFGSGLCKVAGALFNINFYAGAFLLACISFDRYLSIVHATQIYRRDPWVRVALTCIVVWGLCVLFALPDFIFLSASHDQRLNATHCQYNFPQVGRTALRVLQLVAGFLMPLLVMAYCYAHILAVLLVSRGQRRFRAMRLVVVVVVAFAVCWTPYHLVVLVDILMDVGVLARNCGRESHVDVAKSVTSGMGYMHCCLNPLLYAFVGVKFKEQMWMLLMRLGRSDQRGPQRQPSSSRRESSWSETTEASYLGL
The experiment in a line: Displacement of [125I]-IP10 from rat CXCR3 expressed in human PBMC after 2 hrs in RPMI buffer by scintillation counting. An outline of the steps:
(§1)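 PBMC bearing CXCR3 were co-incubated with antagonist and recombinant human [125I]-IP10 for 2 h at room temperature in RPMI-1640 (no phenol red) with 0.5% BSA. Cells were harvested onto filter plates and bound radioactivity was counted by scintillation. IC50 values are means of three experiments.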

Data set [8] is described as follows: Clearance in rat at 0.5 mg/kg, iv. As to conditions: in vivo. More on the design: dose 0.5 mg/kg, route intravenous. The format is ADME, organism-based.
Data set [9] is described as follows: Mean residence time in rat at 0.5 mg/kg, iv. More on the design: dose 0.5 mg/kg, route intravenous. As to conditions: in vivo. The format is ADME, organism-based.
For data set [10], the system named is Blood. The experiment in a line: Drug level in bleomycin-induced mouse blood at 3 mg/mL, sc. The format is ADME, tissue-based.
For another data set, the target named is T4, CXC chemokine receptor 3 (Macaca mulatta, UniProt B8PY99).
T4 sequence (B8PY99 whole entry): T1 sequence (P49682 whole entry) with T83A, V259A
Put plainly: Displacement of [125I]-IP10 from rhesus monkey CXCR3 expressed in human PBMC after 2 hrs in RPMI buffer by scintillation counting. An outline of the steps:
as §1

Data set [11] is described as follows: Mean residence time in mouse at 0.5 mg/kg, iv. Details: dose 0.5 mg/kg, route intravenous. The note with it: in vivo. The data set is classed as ADME, organism-based.
The target of data set [12] is T5, C-X-C chemokine receptor type 3 (Canis lupus familiaris, UniProt Q5KSK8).
T5 sequence (Q5KSK8 whole entry): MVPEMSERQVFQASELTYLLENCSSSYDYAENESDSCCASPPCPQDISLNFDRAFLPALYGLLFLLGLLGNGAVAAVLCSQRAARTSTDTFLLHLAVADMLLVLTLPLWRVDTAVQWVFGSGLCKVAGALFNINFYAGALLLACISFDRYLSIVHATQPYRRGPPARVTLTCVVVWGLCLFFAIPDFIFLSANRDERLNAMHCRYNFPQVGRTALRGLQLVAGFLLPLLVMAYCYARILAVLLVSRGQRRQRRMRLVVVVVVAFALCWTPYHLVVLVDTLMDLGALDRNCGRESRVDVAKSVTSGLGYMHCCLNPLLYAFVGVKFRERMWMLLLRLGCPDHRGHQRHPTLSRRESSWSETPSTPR
Put plainly: Displacement of [125I]-IP10 from dog CXCR3 expressed in human PBMC after 2 hrs in RPMI buffer by scintillation counting. An outline of the steps:
as §1

A short description of data set [13]: Oral bioavailability in cynomolgus monkey at 5 mg/kg. The note with it: in vivo. The data set is classed as ADME, organism-based, Macaca fascicularis.
The test system of data set [14] is Blood. The experiment in a line: Drug level in bleomycin-induced mouse blood at 1 mg/mL, sc. The data set is classed as ADME, tissue-based.
Data set [15] concerns Blood. The experiment in a line: Drug level in bleomycin-induced mouse blood at 10 mg/mL, sc. The format is ADME, tissue-based.

Where a chain is given by its changes, count along the chain named.

Cytochrome P450 3A4, sequence (P08684 whole entry): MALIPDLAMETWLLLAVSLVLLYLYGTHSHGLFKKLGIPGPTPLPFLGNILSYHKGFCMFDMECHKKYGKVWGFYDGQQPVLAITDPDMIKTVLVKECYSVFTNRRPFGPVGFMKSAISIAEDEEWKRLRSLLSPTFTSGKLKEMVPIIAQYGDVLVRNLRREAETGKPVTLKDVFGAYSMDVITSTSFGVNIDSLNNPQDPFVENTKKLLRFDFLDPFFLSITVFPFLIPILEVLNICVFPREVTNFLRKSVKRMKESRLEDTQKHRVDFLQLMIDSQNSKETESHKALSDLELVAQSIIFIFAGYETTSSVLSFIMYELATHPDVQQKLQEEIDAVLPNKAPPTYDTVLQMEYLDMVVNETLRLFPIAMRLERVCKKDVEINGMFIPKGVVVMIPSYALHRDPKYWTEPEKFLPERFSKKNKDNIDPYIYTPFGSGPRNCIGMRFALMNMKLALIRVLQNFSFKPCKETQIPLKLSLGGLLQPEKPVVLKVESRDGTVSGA
Cytochrome P450 2C9, sequence (P11712 whole entry): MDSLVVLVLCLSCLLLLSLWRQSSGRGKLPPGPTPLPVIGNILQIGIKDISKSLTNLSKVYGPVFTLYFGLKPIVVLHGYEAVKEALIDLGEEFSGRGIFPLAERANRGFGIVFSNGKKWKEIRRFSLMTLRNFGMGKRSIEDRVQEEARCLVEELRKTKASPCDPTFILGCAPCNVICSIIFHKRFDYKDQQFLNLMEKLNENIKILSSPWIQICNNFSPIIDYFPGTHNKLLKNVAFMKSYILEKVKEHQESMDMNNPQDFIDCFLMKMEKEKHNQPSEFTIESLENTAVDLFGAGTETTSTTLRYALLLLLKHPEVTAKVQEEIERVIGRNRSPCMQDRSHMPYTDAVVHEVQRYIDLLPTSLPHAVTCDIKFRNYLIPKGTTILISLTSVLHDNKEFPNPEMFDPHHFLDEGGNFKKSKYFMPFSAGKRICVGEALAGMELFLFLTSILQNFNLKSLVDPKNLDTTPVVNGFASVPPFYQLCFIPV

The IC50 is the concentration that inhibits the measured activity by half. In general, MRT refers to a mean duration of stay, worked out from the concentration-time curve. The bioavailability is dose-corrected exposure relative to a reference, in per cent. The clearance is the rate of elimination divided by the concentration. Regarding `CCS(=O)(=O)CCN(C(=O)Cc1ccc(F)c(C(F)(F)F)c1)[C@H](C)c1nc2ncccc2c(=O)n1-c1ccc(OCC(F)(F)F)cc1`, the outcome at Cytochrome P450 3A4, on Cytochrome P450 1A2 and at Cytochrome P450 2C9 was Active. Further, the Drug uptake in the data set with Blood [1] amounted to 2 ng/mL; in the data set on Blood [10] it was 18 ng/mL; with Blood [14] it was 11 ng/mL; in the data set with Blood [15], 35 ng/mL. Also, the half-inhibitory concentration (IC50) in data set [2] was found to be 1 nM; in data set [6] it was 1 nM; in [7] it was 4 nM; on CXC chemokine receptor 3, 2 nM; in data set [12], 5 nM. The Vd in [3] was 2.5 L/kg. The mean residence time (MRT) in [4] was 1.6 h; in data set [9], 0.65 h; in [11], 1.1 h. Further, the bioavailability in data set [5] was determined as 26%; in data set [13] it was 14%. Further, the clearance in [8] is 65 mL/min/kg.
